An excerpt weighted towards active compounds, which were near 4% of everything screened.
KCNQ1 inh: human KCNQ1 channel inhibition; P51787; CHO-K1 KCNQ1, FluxOR thallium flux fluorescence; hits give high values; B-score at 10 µM; 310,000 compounds, 1.3% hits; AID 2642;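 active = compounds whose thallium flux B-score, printed positive for inhibition, exceeds three library SD while starting fluorescence stays within three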;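 note: channel opened by potassium depolarization with thallium stimulus after 20 min compound exposure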
hERG rescue: shields human hERG channel from block by proarrhythmic agents; Q12809; CHO-hERG, FluxOR thallium flux, dofetilide IC70 present; AID 1511; 310,000 compounds, 0.51% hits; activation (rescue from dofetilide block), less the hit threshold, % at 10 µM;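 active = activation above the mean of controls blocked by dofetilide plus 5 SD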;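 note: thallium influx through hERG after potassium depolarization seen as dye fluorescence rise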
KCNQ1 act: human KCNQ1 channel potentiation or activation; P51787; CHO-K1 KCNQ1, thallium flux FluxOR fluorescence; hits give high values; B-score at 10 µM; 310,000 compounds, 0.35% hits; AID 2648;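 active = fluorescence ratio B-score, a plate-corrected score, at least three library SD, with initial intensity B-score within 5 SD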
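Medium – assay buffer, equal DMSO in all wells · Material – CHO-K1 cell line with stable KCNQ1 potassium channel expression · Signal – kinetic FluxOR thallium fluorescence, 10-s 1-Hz baseline, 110-s post-stimulus read · Compound – single concentration per compound, DMSO matched to controls · Schedule – 37 °C overnight plating, 90-min dark dye load, 20-min compound pretreatment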
KCNK9 inh: human KCNK9 channel inhibition | AID 488922 | B-score at 10 µM | Q9NPC2 | HEK293 KCNK9, FluxOR thallium flux fluorescence; hits give low values | 310,000 compounds, 1.2% hits;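 active = ratio B-score over 3 SD below the library mean, with starting fluorescence within 5 SD of its mean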;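 note: negative B-score means less thallium flux so channel inhibition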
Target sequence (Q9NPC2 whole entry, looked up): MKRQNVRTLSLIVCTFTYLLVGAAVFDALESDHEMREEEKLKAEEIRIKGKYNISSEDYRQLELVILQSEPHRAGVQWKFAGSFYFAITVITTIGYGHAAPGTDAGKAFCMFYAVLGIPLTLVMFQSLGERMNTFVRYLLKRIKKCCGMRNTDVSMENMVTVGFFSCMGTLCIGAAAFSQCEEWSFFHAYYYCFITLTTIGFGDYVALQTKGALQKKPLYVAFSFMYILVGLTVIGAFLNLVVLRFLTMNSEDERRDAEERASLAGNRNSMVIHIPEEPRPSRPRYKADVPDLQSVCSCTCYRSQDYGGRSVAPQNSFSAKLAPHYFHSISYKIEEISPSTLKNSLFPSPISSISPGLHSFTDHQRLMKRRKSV
KCNK3 block: human KCNK3 channel inhibition, primary screen; O14649; CHO-KCNK3 thallium flux, FluxOR fluorescence; hits give low values; B-score at 10 µM; 340,000 compounds, 0.84% hits; AID 602410;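 active = B-score under library mean minus 4 SD, starting fluorescence ratio at most library mean plus 5 SD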;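 note: more negative B-score means stronger inhibition of thallium flux through KCNK3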
PHOSPHO1 block: PHOSPHO1 (human) inhibition; recombinant PHOSPHO1, absorbance phosphatase assay; inhibition, % at 13.3 µM; 290,000 compounds, 1.1% hits; in the data active = inhibition above about 60%
KCNK9 block conf: human KCNK9 inhibitor confirmation; shares compounds with KCNK9 inh; 4,900 compounds, 43% hits; inhibition, % at 10 µM; HEK293 KCNK9 cells, FluxOR thallium flux fluorescence;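 active = thallium signal inhibited by more than 5 SD of the compound-free buffer control wells, on both duplicate plates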;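 note: 0% = assay buffer control wells without compound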
Kir21 sel: mouse Kir2.1 off-target activity of KCNK9 modulators. shares compounds with KCNK9 inh. Kir2.1 cells, FluxOR thallium flux fluorescence. inhibition, % at 10 µM. 4,900 compounds, 4% hits;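 active = thallium signal drop more than 5 SD beyond the mean of the no-compound control wells, seen in both duplicate plates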;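 note: signal is fluorescence rise after thallium addition divided by baseline fluorescence; plate controls were assay buffer only for no effect and full block by chlorpromazine control for full effect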
KCNK9 uninduced: second check of KCNK9 modulator effects in non-induced HEK293 cells; shares compounds with KCNK9 inh; FluxOR thallium flux; inhibition, % at 10 µM; 4,900 compounds, 40% hits; AID 492997;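 active = thallium signal drop beyond 5 SD of the untreated control mean, on both duplicate plates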;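 note: plate controls were buffer only IC0 wells for no effect and SID17386958 at its maximal inhibitory level for full effect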
* hit, by the source's call; i = inactive; x = no result given.

SMILES	KCNQ1 inh	hERG rescue	KCNQ1 act	KCNK9 inh	KCNK3 block	PHOSPHO1 block	KCNK9 block conf	Kir21 sel	KCNK9 uninduced
Cn1cc(CN2CCCC(C(=O)c3cc(F)ccc3F)C2)c2ccccc21 (configuration not stated)	i	-12	i	i	i	32	i	i	i
Nc1c(Cl)cc(C2=NCCn3nc4cc(C(F)(F)F)ccc4c32)cc1Cl	i	-5	8*	-13*	i	x	58%*	i	i
Cc1ccc(C(=O)CSC2=C(C#N)C(c3ccco3)C3=C(CC(C)(C)CC3=O)N2)cc1 (configuration not stated)	i	-8	i	-8.4*	-10*	76*	46%*	i	33%*
COc1ccc(CCn2c(=O)[nH]c3cc(C(=O)NCCc4ccccc4)ccc3c2=O)cc1OC	x	x	x	x	x	4	x	x	x
COC(=O)c1cc(NC(=O)CN(c2ccccc2OC)S(=O)(=O)c2ccccc2)ccc1Cl	i	-7	i	-15*	i	16	64%*	i	i
N#CCC(=O)N/N=C/c1ccc(N2N=C(c3ccccc3)CC2c2ccccc2)cc1 (configuration not stated)	i	-1	i	i	i	12	x	x	x
CCCCCCCCNC(=O)/C(C#N)=C/c1ccc2c(c1)OCCO2	i	1	i	i	i	-25	i	i	i
BrC(/C=N/N1CCN(Cc2ccccc2)CC1)=C/c1ccccc1	i	-11	i	i	i	-1	i	i	i
O=C(NCc1ccccc1)c1onc(CSc2ccccc2)c1C(=O)NCc1ccccc1	i	-8	i	i	i	x	i	i	i
COc1ccc(OC)c(Nc2nc(-c3sc(NC(=O)CC(C)C)nc3C)cs2)c1	i	-8	i	-16*	i	65*	40%*	i	32%*
Cc1ccc(OCC(=O)N[C@@H](C)c2nnc3ccccn23)cc1C	i	-6	i	i	i	56	x	x	x
Cc1cc(/C=N\NC(=O)c2cccs2)c(C)n1-c1ccc2ncccc2c1	i	-9	i	i	i	38	x	x	x
CCCCN1C(=O)NC(c2cccc([N+](=O)[O-])c2)C(C(=O)OCC)=C1C (configuration not stated)	i	-6	i	i	i	x	x	x	x
COc1cccc(NC(=O)c2nnn(CC(=O)Nc3cc(C)cc(C)c3)c2N)c1	i	-10	i	i	i	32	x	x	x
O=[N+]([O-])c1cccnc1Sc1ccc(Cl)cc1	i	-5	i	i	i	6	x	x	x
Cc1ccc2c(c1)N(C(=O)CCC(=O)NCCCN1CCN(C)CC1)CCO2	i	-5	i	i	i	28	x	x	x
CCCCOc1c(C(=O)Nc2ccccc2)nnn1-c1ccccc1	i	-4	i	i	i	-27	x	x	x
O=C(c1cccc(Oc2ccccc2)c1)N1CCOCC1	i	-3	i	i	i	19	x	x	x
O=C(Nc1ccccc1)c1ccccc1OCc1cccc([N+](=O)[O-])c1	i	-11	i	-12*	i	8	i	i	28%*
Cc1ccc(C2CC(c3ccccc3)=NN2c2ccccc2)o1 (configuration not stated)	8*	-12	i	-9.1*	i	-11	41%*	i	30%*
O=C1C(Cl)=C(N2CCCCC2)C(=O)N1c1ccccc1	i	-10	i	i	i	34	x	x	x
Cc1cc(C(=O)CCC(=O)Nc2ccc(S(N)(=O)=O)cc2)c(C)s1	x	x	x	x	i	x	x	x	x
